Screening results (PubChem BioAssay)
DAX1 inh-1 – DAX1 (NR0B1) inhibitors on StAR promoter, primary screen, cell-based, luminescence, SF-1 (NR5A1), full-length DAX-1 | HEK293T StAR-luciferase reporter, SF-1/DAX-1 repression relief | inhibition, % at 6.8 µM | actives 1.1% (n = 370,000) | AID 652010, 2013;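 active means inhibition above the mean over all tested compounds plus 3 SD, cut at about 3.6% in these data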;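 further: 0% = DAX-1 cells with DMSO and 100% = cells lacking DAX-1 with DMSO; higher inhibition means more luminescence from relief of DAX-1 repression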
JMJD2C inh – inhibitors of GASC-1 histone demethylase, primary screen, biochemical, fluorescence, DELFIA europium; Lysine-specific demethylase 4C (Homo sapiens), Q9H3R0; GST-JMJD2C(1-420) H3K9me3 demethylation; inhibition, % at 2.35 µM; actives 0.069% (n = 330,000); AID 2099, 2009;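 active means more than half of a compound's replicate wells show inhibition beyond 50%, single wells judged on their own value; inconclusive means some, but no more than half, of replicates pass 50% inhibition; inactive means no replicate passes 50% inhibition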;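 further: signal counts dimethyl H3K9 product captured on neutravidin plate; 0% = median of DMSO wells and 100% = 0.3 times that DMSO median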
Target sequence (Q9H3R0 1-420 limits assumed): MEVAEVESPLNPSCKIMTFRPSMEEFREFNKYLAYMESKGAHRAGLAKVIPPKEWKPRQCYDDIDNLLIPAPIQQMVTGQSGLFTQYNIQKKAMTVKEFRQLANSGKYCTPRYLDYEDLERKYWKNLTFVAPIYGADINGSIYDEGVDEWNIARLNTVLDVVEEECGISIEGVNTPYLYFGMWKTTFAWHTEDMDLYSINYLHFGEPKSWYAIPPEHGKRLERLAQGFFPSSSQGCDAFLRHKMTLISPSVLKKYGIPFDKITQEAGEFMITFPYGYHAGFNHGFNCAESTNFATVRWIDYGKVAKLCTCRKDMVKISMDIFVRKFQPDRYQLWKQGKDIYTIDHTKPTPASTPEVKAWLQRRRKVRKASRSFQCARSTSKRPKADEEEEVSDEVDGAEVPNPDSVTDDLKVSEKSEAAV
DAX1 inh-2 – DAX1 (NR0B1) inhibitors, primary screen, cell-based, HEK293, Gal4-DAX1, luciferase luminescence; Nuclear receptor subfamily 0 group B member 1 (Homo sapiens), P51843; HEK293 Gal4-DAX1 luciferase reporter; inhibition, % at 6.75 µM; actives 0.99% (n = 340,000); AID 504766, 2011;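 active means inhibition above the mean over all tested compounds plus 3 SD, cut at about 4.2% in these data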;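 further: 0% = DAX1-transfected cells with DMSO and 100% = empty-vector control cells with DMSO; inhibition shows as a rise in luminescence from relieved DAX1 repression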
Target sequence (P51843 207-470 limits assumed): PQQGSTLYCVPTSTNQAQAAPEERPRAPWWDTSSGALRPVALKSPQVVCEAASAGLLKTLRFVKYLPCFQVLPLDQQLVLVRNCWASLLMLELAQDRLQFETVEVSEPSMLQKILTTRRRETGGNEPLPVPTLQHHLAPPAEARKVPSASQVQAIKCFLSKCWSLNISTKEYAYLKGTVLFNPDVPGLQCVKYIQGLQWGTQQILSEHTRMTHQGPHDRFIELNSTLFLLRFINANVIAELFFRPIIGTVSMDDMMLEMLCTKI
NR2E3 ag-1 – inhibitors of NR2E3-RetCOR corepressor binding, primary screen, NR2E3 agonist project, biochemical, TR-FRET, GST-NR2E3, biotin-RetCOR; 1536-well; inhibition of corepressor binding, % at 4.78 µM; actives 0.12% (n = 320,000);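 active means percent inhibition above the cutoff of mean plus 3 SD of all tested compounds, set per screening campaign, cut at about 20% in these data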;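 further: 0% = DMSO wells and 100% = biotin wells as full block of FRET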
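Material – GST-tagged NR2E3 plus biotinylated RetCOR corepressor · Quantity – NR2E3 fusion 1.35 nM · Times – 5 h incubation at 4 °C · Medium – pH 7.5 Tris-based buffer · Technique – TR-FRET, Eu(K)-anti-GST donor, streptavidin-D2 acceptor, ex 340, em 617/671 nm · Benchmarks – high control biotin, low control 0.6% DMSO · Format – 1536-well plates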
NR2E3 ag-2 – NR2E3 agonists in two-hybrid cells, primary screen, cell-based, luminescence, CHO-S, Gal4-NCOR/VP16-NR2E3 | Photoreceptor-specific nuclear receptor (Homo sapiens), Q9Y5X4 | luciferase | inhibition of corepressor binding, % at 3.98 µM | actives 0.35% (n = 360,000) | AID 602229, 2012;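 active means inhibition above the mean of all tested compounds plus 3 SD, cut at about 70% in these data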;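 further: 0% = DMSO with NR2E3 transfected cells and 100% = cells lacking NR2E3 construct; higher means lower luciferase signal from less NR2E3 corepressor binding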
SMARCA2 act – SMARCA2 (BRM) function activators, primary screen, cell-based, luminescence, high throughput; actives 1% (n = 370,000); activation, % at 9.1 µM; MG213 cells, MMTV-luciferase reporter, dexamethasone, overnight; AID 652017, 2013; in the data active means activation above about 7.8%;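 further: 0% = vehicle wells and 100% = reference activator wells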
* hit, by the source's call. In the library only some 3.2% were active in any assay of this set; here they are far more common.

Results for COc1ccc(/C=C2\NC(=O)C(C=NCc3ccccc3)=C2O)cc1 ?
DAX1 inh-1: -0.2; JMJD2C inh: -33.4; DAX1 inh-2: 0.4; NR2E3 ag-1: 4.1; NR2E3 ag-2: 5.2; SMARCA2 act: 5.8

How did Cc1sc(N=Nc2ccc(N(C)C)cc2)[n+]([O-])c1C do in these assays?
DAX1 inh-1: 3.7*; DAX1 inh-2: 2.3; NR2E3 ag-2: -38.3; SMARCA2 act: 2.0

Results for COC(=O)c1ccc2c(c1)N(C)CCS2 ?
DAX1 inh-1: 0.4; JMJD2C inh: 7.6; DAX1 inh-2: 4.4*; NR2E3 ag-1: 0.7; NR2E3 ag-2: -11.0; SMARCA2 act: 1.3

Results for O=C(CCNC(=O)c1ccc(Cl)cc1)Nc1ccccc1N1CCCCC1 ?
DAX1 inh-1: -0.1; JMJD2C inh: 8.1; DAX1 inh-2: 0.8; NR2E3 ag-1: -0.5; NR2E3 ag-2: -3.1; SMARCA2 act: -1.8

What do the screens show for `O=C(CSc1nc(-c2ccco2)cc(C(F)(F)F)n1)NCCN1CCOCC1`?
DAX1 inh-1: -0.2; JMJD2C inh: 11.8; DAX1 inh-2: 6.0*; NR2E3 ag-1: 3.8; NR2E3 ag-2: 17.2; SMARCA2 act: -4.7

What do the screens show for `CCN1CCCC1CNS(=O)(=O)c1cccc(C(F)(F)F)c1` (stereo not drawn)?
DAX1 inh-1: 0.7; JMJD2C inh: 6.2; DAX1 inh-2: -0.5; NR2E3 ag-1: 2.2; NR2E3 ag-2: -12.3; SMARCA2 act: -0.8

What do the screens show for `Cc1nn(-c2ccccc2)c(N)c1N=Nc1ccccc1`?
DAX1 inh-1: 1.3; JMJD2C inh: -29.3; DAX1 inh-2: 1.0; NR2E3 ag-1: 1.1; NR2E3 ag-2: -145.1; SMARCA2 act: 2.2

How did O=C(c1cc(C2CC2)on1)N(C1CCCCC1)C1CCCCC1 do in these assays?
DAX1 inh-1: -1.9; SMARCA2 act: -2.3

Results for C#CCNC(=O)C[C@H]1C[C@@]2(C(=O)OC)C(=C[C@H](COCc3ccccc3)O[C@@H]2C)N(Cc2ccco2)C1=O ?
DAX1 inh-1: -1.4; SMARCA2 act: 1.0

Results for CC(C)N(Cc1cn(Cc2ccccc2)nn1)S(=O)(=O)c1ccccc1Br ?
DAX1 inh-1: -0.6; SMARCA2 act: -3.3

What do the screens show for `O=C(CSc1nnc(-c2cccnc2)n1-c1ccc(Cl)cc1)Nc1ccc(S(=O)(=O)Nc2nccs2)cc1`?
DAX1 inh-1: -0.1; SMARCA2 act: -3.3

What do the screens show for `CC(=O)Nc1ccc(-c2ccnc3c2CC(C)(C(=O)Nc2ccc(C(C)C)cc2)O3)cc1` (stereo not drawn)?
DAX1 inh-1: -2.1; NR2E3 ag-2: -9.7; SMARCA2 act: -2.8

What do the screens show for `CCCOc1ccc(-c2c(=O)n(O)c3ccccc3[n+]2[O-])cc1`?
DAX1 inh-1: 4.5*; JMJD2C inh: -1.9; DAX1 inh-2: 2.9; NR2E3 ag-1: 3.2; NR2E3 ag-2: -154.1; SMARCA2 act: 4.2

How did O=C(NCCN1C(=O)C2C3C=CC(C3)C2C1=O)c1cc(Cl)cc(Cl)c1 (stereo not drawn) do in these assays?
DAX1 inh-1: 0.4; SMARCA2 act: -1.0

How did CCOC(=O)/C(C#N)=C/C=C1/C=CC=CN1C do in these assays?
DAX1 inh-1: 0.4; JMJD2C inh: -0.8; DAX1 inh-2: 5.7*; NR2E3 ag-1: -5.6; NR2E3 ag-2: -38.6; SMARCA2 act: 3.2

What do the screens show for `O=C(C1CCC(CNc2c(N3CCCCC3)c(=O)c2=O)CC1)N1CCCC1` (stereo not drawn)?
DAX1 inh-1: -0.3; JMJD2C inh: -7.5; DAX1 inh-2: 5.5*; NR2E3 ag-1: 5.2; NR2E3 ag-2: 5.1; SMARCA2 act: 2.3

What do the screens show for `CC1(c2nnnn2Cc2ccccc2)CCSCC(=O)N1Cc1cccs1` (stereo not drawn)?
DAX1 inh-1: 0.3; SMARCA2 act: -1.2

What do the screens show for `COc1ccc(-c2[nH]ncc2CN2CCN(Cc3cccs3)CC2)cc1F`?
DAX1 inh-1: -0.1; JMJD2C inh: 5.5; DAX1 inh-2: 7.8*; NR2E3 ag-1: -1.8; NR2E3 ag-2: 4.5; SMARCA2 act: -2.5

Results for O=C(NC1=NCCS1)c1ccccc1 ?
DAX1 inh-1: 0.6; JMJD2C inh: -0.4; DAX1 inh-2: 1.3; NR2E3 ag-1: 3.0; NR2E3 ag-2: -8.9; SMARCA2 act: -1.7

What do the screens show for `COc1ccc2nc(NC(=O)c3ccccc3[N+](=O)[O-])sc2c1`?
DAX1 inh-1: 0.1; JMJD2C inh: 49.3; DAX1 inh-2: 4.4*; NR2E3 ag-1: 1.5; NR2E3 ag-2: -78.8; SMARCA2 act: -0.2

How did CN(C)CCN1CC(O)=C(c2nc3ccccc3s2)C1=N do in these assays?
DAX1 inh-1: 0.3; JMJD2C inh: 1.8; DAX1 inh-2: 4.8*; NR2E3 ag-1: 1.4; NR2E3 ag-2: -28.6; SMARCA2 act: -1.8

How did COc1cc(-c2csc(C)n2)ccc1O do in these assays?
DAX1 inh-1: 0.1; JMJD2C inh: 6.8; DAX1 inh-2: 4.3*; NR2E3 ag-1: -1.7; NR2E3 ag-2: -21.5; SMARCA2 act: -2.7

Results for NC(=O)c1ccc(NC(=O)c2ccc(CN3CCOCC3)cc2)cc1 ?
DAX1 inh-1: 0.9; JMJD2C inh: -7.7; DAX1 inh-2: 0.5; NR2E3 ag-1: 4.3; NR2E3 ag-2: 2.4; SMARCA2 act: -4.8

Results for CC1=C(C(=O)OCC2CCCO2)C(c2coc3ccc(Cl)cc3c2=O)C2=C(CCCC2=O)N1 (stereo not drawn) ?
DAX1 inh-1: -1.2; JMJD2C inh: 5.6; DAX1 inh-2: 8.9*; NR2E3 ag-1: 2.4; NR2E3 ag-2: -41.2; SMARCA2 act: -0.4

Results for Cn1ccc2cc(OCc3ccccc3)ccc21 ?
DAX1 inh-1: 4.2*; DAX1 inh-2: 2.6; NR2E3 ag-2: -71.8; SMARCA2 act: 3.9

Results for Brc1cccc(Cn2ccc3ccc(-c4ccc5ccn(Cc6cccc(Br)c6)c5c4)cc32)c1 ?
DAX1 inh-1: 0.5; SMARCA2 act: -2.4

How did O=C(OCCSCCOC(=O)C1CC=CCC1)C1CC=CCC1 (stereo not drawn) do in these assays?
DAX1 inh-1: 0.2; DAX1 inh-2: -0.2; NR2E3 ag-2: 0.1; SMARCA2 act: -4.1

How did COC(=O)[C@H](C(C)C)N(CCCc1cn(Cc2ccccc2)nn1)S(=O)(=O)c1ccccc1Br do in these assays?
DAX1 inh-1: -2.8; SMARCA2 act: -3.6
